Test results taken from publication PMC8418994 (Structure (London, England : 1993), 2021).

How the values were obtained:
[1] = test system: [Y473E]-PPARγ LBD; assay: TR-FRET coregulator interaction assay; assay type: biochemical, human
[2] = test system: [Y473E]-PPARγ LBD; assay: Isothermal titration calorimetry; assay type: binding, human; conditions: ITC at 25°C; Figure S7; in words
Procedure, shortened: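 Human PPARγ LBD Y473E mutant (residues 203–477), expressed His-tagged in E. coli BL21(DE3), purified by Ni-NTA and gel filtration. Protein at 30 μM in the cell; test compound at 300 μM in the syringe. Both in 20 mM potassium phosphate pH 7.4, 50 mM KCl, 5 mM TCEP, 0.5 mM EDTA, 0.17% DMSO. A 0.4 μL pre-injection, then nineteen 2 μL injections at 25°C, stirring 1200 rpm.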

[3] = target: T1, PPARγ LBD (Homo sapiens, UniProt P37231); assay: TR-FRET fluorescent tracer ligand displacement assay; assay type: binding
T1 sequence (P37231 203-477 isoform P37231-2): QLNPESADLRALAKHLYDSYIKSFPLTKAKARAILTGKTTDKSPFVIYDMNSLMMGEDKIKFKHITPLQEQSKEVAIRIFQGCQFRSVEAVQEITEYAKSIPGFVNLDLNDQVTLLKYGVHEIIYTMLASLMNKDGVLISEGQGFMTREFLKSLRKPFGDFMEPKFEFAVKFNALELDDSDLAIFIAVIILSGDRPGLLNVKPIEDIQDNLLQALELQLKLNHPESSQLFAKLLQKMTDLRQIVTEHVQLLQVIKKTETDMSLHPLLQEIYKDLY

Row | SMILES | concentration-dependent effect on interaction of the TRAP220/MED1 coactivator peptide [1] | binding affinity to [Y473E]-PPARγ LBD [2] | Ki [3] [nM]
1 | CN(CCOc1ccc(C[C@H](Nc2ccccc2C(=O)c2ccccc2)C(=O)O)cc1)c1ccccn1 [GW1929] | essentially no concentration-dependent effect | reasonably high affinity | 
2 | Cc1oc(-c2ccccc2)nc1CCC(=O)c1ccc(CC2SC(=O)NC2=O)cc1 (stereo not drawn) [darglitazone] |  |  | ≤ 1
